Laboratory results as given in ChEMBL document CHEMBL1795269, “Novel (E)-5-styryl-2,2'-bithiophene derivatives as ligands for β-amyloid plaques” (Eur J Med Chem, 2011).

Assays:
[1] = Displacement of [125I]-TZDM from amyloid beta 1 to 42 after 2 hrs by gamma counting
Procedure, shortened: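 Aβ1-42 aggregated at 0.25 mg/mL in pH 7.4 buffer (10 mM sodium phosphate, 1 mM EDTA), 37 °C for 42 h with shaking. Fibrils (28 nM final) mixed with [125I]TZDM and inhibitor (10^-5 to 10^-10 M in EtOH) in PBS (0.2 M, pH 7.4). Incubated 2 h at 37 °C; nonspecific binding taken with 100 nM TZDM. Bound and free separated by vacuum filtration through glass fibre filters, washed with cold PBS containing 10% ethanol, then counted; Ki reported.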

[2] = test system: Blood; assay: Biodistribution in Kunming mouse blood at 1 uCi, iv after 30 mins by gamma counting; assay type: ADME, organism-based; settings: in vivo, 0.5 h
Procedure, shortened: (§1)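 Female normal KunMing mice, about 20 g. [125I]-labelled tracer (1 μCi) in 100 μL saline injected into the tail vein. Mice killed at set times after injection; organs removed, weighed and counted in a gamma counter. %ID/g of wet tissue calculated against diluted aliquots of the injected dose.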

[3] = test system: Liver; assay: Biodistribution in Kunming mouse liver at 1 uCi, iv after 2 mins by gamma counting; assay type: ADME, organism-based; settings: in vivo; procedure, shortened: as §1
[4] = test system: Muscle tissue; assay: Biodistribution in Kunming mouse muscle at 1 uCi, iv after 60 mins by gamma counting; assay type: ADME, organism-based; settings: in vivo, 1 h; procedure, shortened: as §1
[5] = test system: Stomach; assay: Biodistribution in Kunming mouse stomach assessed per organ at 1 uCi, iv after 2 mins by gamma counting; assay type: ADME, organism-based; settings: in vivo; procedure, shortened: as §1
[6] = test system: Liver; assay: Biodistribution in Kunming mouse liver at 1 uCi, iv after 15 mins by gamma counting; assay type: ADME, organism-based; settings: in vivo, 0.25 h; procedure, shortened: as §1
[7] = test system: Heart; assay: Biodistribution in Kunming mouse heart at 1 uCi, iv after 120 mins by gamma counting; assay type: ADME, organism-based; settings: in vivo, 2 h; procedure, shortened: as §1
[8] = test system: Stomach; assay: Biodistribution in Kunming mouse stomach assessed per organ at 1 uCi, iv after 60 mins by gamma counting; assay type: ADME, organism-based; settings: in vivo, 1 h
[9] = test system: Liver; assay: Biodistribution in Kunming mouse liver at 1 uCi, iv after 30 mins by gamma counting; assay type: ADME, organism-based; settings: in vivo, 0.5 h; procedure, shortened: as §1
[10] = test system: Lung; assay: Biodistribution in Kunming mouse lung at 1 uCi, iv after 60 mins by gamma counting; assay type: ADME, organism-based; settings: in vivo, 1 h; procedure, shortened: as §1
[11] = test system: Heart; assay: Biodistribution in Kunming mouse heart at 1 uCi, iv after 30 mins by gamma counting; assay type: ADME, organism-based; settings: in vivo, 0.5 h; procedure, shortened: as §1
[12] = test system: Kidney; assay: Biodistribution in Kunming mouse kidney at 1 uCi, iv after 15 mins by gamma counting; assay type: ADME, organism-based; settings: in vivo, 0.25 h; procedure, shortened: as §1
[13] = test system: Stomach; assay: Biodistribution in Kunming mouse stomach assessed per organ at 1 uCi, iv after 15 mins by gamma counting; assay type: ADME, organism-based; settings: in vivo, 0.25 h; procedure, shortened: as §1
[14] = test system: Heart; assay: Biodistribution in Kunming mouse heart at 1 uCi, iv after 15 mins by gamma counting; assay type: ADME, organism-based; settings: in vivo, 0.25 h; procedure, shortened: as §1
[15] = test system: Lung; assay: Biodistribution in Kunming mouse lung at 1 uCi, iv after 120 mins by gamma counting; assay type: ADME, organism-based; settings: in vivo, 2 h; procedure, shortened: as §1
[16] = test system: Liver; assay: Biodistribution in Kunming mouse liver at 1 uCi, iv after 60 mins by gamma counting; assay type: ADME, organism-based; settings: in vivo, 1 h; procedure, shortened: as §1
[17] = test system: Kidney; assay: Biodistribution in Kunming mouse kidney at 1 uCi, iv after 120 mins by gamma counting; assay type: ADME, organism-based; settings: in vivo, 2 h; procedure, shortened: as §1
[18] = test system: Spleen; assay: Biodistribution in Kunming mouse spleen at 1 uCi, iv after 120 mins by gamma counting; assay type: ADME, organism-based; settings: in vivo, 2 h; procedure, shortened: as §1
[19] = test system: Liver; assay: Biodistribution in Kunming mouse liver at 1 uCi, iv after 120 mins by gamma counting; assay type: ADME, organism-based; settings: in vivo, 2 h; procedure, shortened: as §1
[20] = test system: Stomach; assay: Biodistribution in Kunming mouse stomach assessed per organ at 1 uCi, iv after 120 mins by gamma counting; assay type: ADME, organism-based; settings: in vivo, 2 h; procedure, shortened: as §1
[21] = test system: Lung; assay: Biodistribution in Kunming mouse lung at 1 uCi, iv after 15 mins by gamma counting; assay type: ADME, organism-based; settings: in vivo, 0.25 h; procedure, shortened: as §1
[22] = test system: Brain; assay: Biodistribution in Kunming mouse brain at 1 uCi, iv after 120 mins by gamma counting; assay type: ADME, organism-based; settings: in vivo, 2 h; procedure, shortened: as §1
[23] = test system: Kidney; assay: Biodistribution in Kunming mouse kidney at 1 uCi, iv after 2 mins by gamma counting; assay type: ADME, organism-based; settings: in vivo; procedure, shortened: as §1
[24] = test system: Heart; assay: Biodistribution in Kunming mouse heart at 1 uCi, iv after 2 mins by gamma counting; assay type: ADME, organism-based; settings: in vivo; procedure, shortened: as §1
[25] = test system: Lung; assay: Biodistribution in Kunming mouse lung at 1 uCi, iv after 2 mins by gamma counting; assay type: ADME, organism-based; settings: in vivo; procedure, shortened: as §1
[26] = test system: Blood; assay: Biodistribution in Kunming mouse blood at 1 uCi, iv after 120 mins by gamma counting; assay type: ADME, organism-based; settings: in vivo, 2 h; procedure, shortened: as §1
[27] = test system: Stomach; assay: Biodistribution in Kunming mouse stomach assessed per organ at 1 uCi, iv after 30 mins by gamma counting; assay type: ADME, organism-based; settings: in vivo, 0.5 h; procedure, shortened: as §1
[28] = test system: Muscle tissue; assay: Biodistribution in Kunming mouse muscle at 1 uCi, iv after 120 mins by gamma counting; assay type: ADME, organism-based; settings: in vivo, 2 h; procedure, shortened: as §1
[29] = Octanol-phosphate buffer partition coefficient, log D of the compound at pH 7.4; assay type: physicochemical
Procedure, shortened: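 Radiotracer added to premixed n-octanol (3 g) and PBS (0.05 M, pH 7.4; 3 g), and partitioned between the two phases.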

[30] = test system: Spleen; assay: Biodistribution in Kunming mouse spleen at 1 uCi, iv after 15 mins by gamma counting; assay type: ADME, organism-based; settings: in vivo, 0.25 h; procedure, shortened: as §1
[31] = test system: Brain; assay: Biodistribution in Kunming mouse brain at 1 uCi, iv after 60 mins by gamma counting; assay type: ADME, organism-based; settings: in vivo, 1 h; procedure, shortened: as §1
[32] = test system: Blood; assay: Biodistribution in Kunming mouse blood at 1 uCi, iv after 2 mins by gamma counting; assay type: ADME, organism-based; settings: in vivo; procedure, shortened: as §1
[33] = test system: Muscle tissue; assay: Biodistribution in Kunming mouse muscle at 1 uCi, iv after 2 mins by gamma counting; assay type: ADME, organism-based; settings: in vivo; procedure, shortened: as §1
[34] = test system: Muscle tissue; assay: Biodistribution in Kunming mouse muscle at 1 uCi, iv after 15 mins by gamma counting; assay type: ADME, organism-based; settings: in vivo, 0.25 h; procedure, shortened: as §1
[35] = test system: Blood; assay: Biodistribution in Kunming mouse blood at 1 uCi, iv after 60 mins by gamma counting; assay type: ADME, organism-based; settings: in vivo, 1 h; procedure, shortened: as §1
[36] = test system: Spleen; assay: Biodistribution in Kunming mouse spleen at 1 uCi, iv after 60 mins by gamma counting; assay type: ADME, organism-based; settings: in vivo, 1 h; procedure, shortened: as §1
[37] = test system: Brain; assay: Biodistribution in Kunming mouse brain at 1 uCi, iv after 2 mins by gamma counting; assay type: ADME, organism-based; settings: in vivo; procedure, shortened: as §1
[38] = test system: Spleen; assay: Biodistribution in Kunming mouse spleen at 1 uCi, iv after 2 mins by gamma counting; assay type: ADME, organism-based; settings: in vivo; procedure, shortened: as §1
[39] = test system: Lung; assay: Biodistribution in Kunming mouse lung at 1 uCi, iv after 30 mins by gamma counting; assay type: ADME, organism-based; settings: in vivo, 0.5 h; procedure, shortened: as §1
[40] = test system: Kidney; assay: Biodistribution in Kunming mouse kidney at 1 uCi, iv after 30 mins by gamma counting; assay type: ADME, organism-based; settings: in vivo, 0.5 h; procedure, shortened: as §1
[41] = test system: Brain; assay: Biodistribution in Kunming mouse brain at 1 uCi, iv after 15 mins by gamma counting; assay type: ADME, organism-based; settings: in vivo, 0.25 h; procedure, shortened: as §1
[42] = test system: Brain; assay: Biodistribution in Kunming mouse brain at 1 uCi, iv after 30 mins by gamma counting; assay type: ADME, organism-based; settings: in vivo, 0.5 h; procedure, shortened: as §1
[43] = test system: Heart; assay: Biodistribution in Kunming mouse heart at 1 uCi, iv after 60 mins by gamma counting; assay type: ADME, organism-based; settings: in vivo, 1 h; procedure, shortened: as §1
[44] = test system: Kidney; assay: Biodistribution in Kunming mouse kidney at 1 uCi, iv after 60 mins by gamma counting; assay type: ADME, organism-based; settings: in vivo, 1 h; procedure, shortened: as §1
[45] = test system: Blood; assay: Biodistribution in Kunming mouse blood at 1 uCi, iv after 15 mins by gamma counting; assay type: ADME, organism-based; settings: in vivo, 0.25 h; procedure, shortened: as §1
[46] = test system: Spleen; assay: Biodistribution in Kunming mouse spleen at 1 uCi, iv after 30 mins by gamma counting; assay type: ADME, organism-based; settings: in vivo, 0.5 h; procedure, shortened: as §1
[47] = test system: Muscle tissue; assay: Biodistribution in Kunming mouse muscle at 1 uCi, iv after 30 mins by gamma counting; assay type: ADME, organism-based; settings: in vivo, 0.5 h; procedure, shortened: as §1

## Ic1ccc(-c2ccc(/C=C/c3ccccc3)s2)s1
[1]
  Ki: 0.24 nM
  inhibition: Dose-dependent effect

## [125I]c1ccc(/C=C/c2ccc(-c3cccs3)s2)cc1
[2]
  Drug uptake: 1.16 % ID/g
[3]
  Drug uptake: 47.12 % ID/g
[4]
  Drug uptake: 0.93 % ID/g
[5]
  Drug uptake: 0.61 %ID
[6]
  Drug uptake: 40.18 % ID/g
[7]
  Drug uptake: 3.39 % ID/g
[8]
  Drug uptake: 4.28 %ID
[9]
  Drug uptake: 42.17 % ID/g
[10]
  Drug uptake: 12.99 % ID/g
[11]
  Drug uptake: 3.35 % ID/g
[12]
  Drug uptake: 4.37 % ID/g
[13]
  Drug uptake: 1.48 %ID
[14]
  Drug uptake: 3.37 % ID/g
[15]
  Drug uptake: 6.29 % ID/g
[16]
  Drug uptake: 47.7 % ID/g
[17]
  Drug uptake: 6.35 % ID/g
[18]
  Drug uptake: 21.98 % ID/g
[19]
  Drug uptake: 45.74 % ID/g
[20]
  Drug uptake: 3.36 %ID
[21]
  Drug uptake: 18.99 % ID/g
[22]
  Drug uptake: 0.55 % ID/g
[23]
  Drug uptake: 4.69 % ID/g
[24]
  Drug uptake: 5.53 % ID/g
[25]
  Drug uptake: 20.89 % ID/g
[26]
  Drug uptake: 1.76 % ID/g
[27]
  Drug uptake: 3.25 %ID
[28]
  Drug uptake: 0.76 % ID/g
[29]
  logD: 3.31
[30]
  Drug uptake: 12.61 % ID/g
[31]
  Drug uptake: 0.47 % ID/g
[32]
  Drug uptake: 12.1 % ID/g
[33]
  Drug uptake: 0.85 % ID/g
[34]
  Drug uptake: 0.97 % ID/g
[35]
  Drug uptake: 1.29 % ID/g
[36]
  Drug uptake: 14.58 % ID/g
[37]
  Drug uptake: 2.11 % ID/g
[38]
  Drug uptake: 11.46 % ID/g
[39]
  Drug uptake: 15.69 % ID/g
[40]
  Drug uptake: 4.56 % ID/g
[41]
  Drug uptake: 0.42 % ID/g
[42]
  Drug uptake: 0.41 % ID/g
[43]
  Drug uptake: 2.09 % ID/g
[44]
  Drug uptake: 4.91 % ID/g
[45]
  Drug uptake: 1.38 % ID/g
[46]
  Drug uptake: 14.82 % ID/g
[47]
  Drug uptake: 1.25 % ID/g

## CC(C)(C)c1ccc(/C=C/c2ccc(-c3ccc(I)s3)s2)cc1
[1]
  Ki: 1.58 nM
  inhibition: Dose-dependent effect

## Fc1ccc(/C=C/c2ccc(-c3ccc(Br)s3)s2)cc1
[1]
  Ki: 0.81 nM
  inhibition: Dose-dependent effect
